# Legend:
# [1] = Cytotoxicity against human MT4 cells assessed as induction of cell death by MTT method; assay type: cell-based
# Summary of the method: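 Mock-infected MT-4 cells exposed to a range of drug concentrations. Viability read by MTT colorimetry at day 5. […] Top concentration was limited where compound precipitated in the culture medium. Means of at least two experiments.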
# [2] = system: Human immunodeficiency virus 1; assay: Antiviral activity against HIV-1 harboring NNTRI-resistant reverse transcriptase Y188L mutant infected in human MT4 cells assessed as inhibition of virus-induced cytopathic effect by MTT method; assay type: functional, organism-based; details: Human immunodeficiency virus 1, MT4
# Summary of the method: (§1)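 MT-4 lymphoid cells infected with HIV-1 carrying RT K103N, Y181C or Y188L, with a range of drug concentrations present. Viable cells counted by MTT colorimetric assay at day 5 post-infection. […] Highest concentration tested was limited by precipitation in culture medium. Means of at least two experiments.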
# [3] = system: Human immunodeficiency virus 1; assay: Antiviral activity against wild type HIV-1 NL4-3 infected in human MT4 cells assessed as inhibition of virus-induced cytopathic effect by MTT method; assay type: functional, organism-based; details: Human immunodeficiency virus 1, NL4-3, MT4
# Summary of the method: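 MT-4 lymphoid cells infected with wild-type HIV-1 NL4-3 while exposed to a range of drug concentrations. Viable cells counted by tetrazolium (MTT) colorimetry at day 5 post-infection. Means of at least two experiments.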
# [4] = system: Human immunodeficiency virus 1; assay: Fold resistance, ratio of EC50 for HIV-1 harboring NNTRI-resistant reverse transcriptase Y188L mutant infected in human MT4 cells to EC50 for wild type HIV-1 NL4-3 infected in human MT4 cells; assay type: functional
# Summary of the method: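 HIV-1 NL4-3 (wt) or Y188L mutant infection of MT-4 cells across a range of drug concentrations. Viable cells were counted by MTT at day 5 post-infection. […] Fold resistance is mutant EC50 over wt EC50. Means of at least two experiments.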
# [5] = system: Human immunodeficiency virus 1; assay: Fold resistance, ratio of ID50 for HIV-1 recombinant NNTRI-resistant reverse transcriptase L100I mutant to ID50 for wild type HIV-1 recombinant reverse transcriptase
# Summary of the method: (§2)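 Recombinant wt or mutant HIV-1 RT, purified to >95%, at 2-4 nM. RNA-dependent DNA polymerase activity with 0.5 µg poly(rA)/oligo(dT)10:1 (0.3 µM 3'-OH ends), 10 µM [3H]-dTTP and 8% final DMSO. Incorporation was sampled at 2-min intervals. ID50 came from fitting to a fully non-competitive model. Ratio is ID50 mutant/ID50 wt. Means of at least three experiments.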
# [6] = Selectivity index, ratio of CC50 for human MT4 cells to EC50 for wild type HIV-1 NL4-3 infected in human MT4 cells; assay type: toxicity, cell-based; details: read-out: Ratio CC50/EC50
# Summary of the method: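 Ratio of CC50 to EC50, both from MTT readings in MT-4 cells at day 5. CC50 was taken in mock-infected cells and EC50 in cells infected with wild-type NL4-3. Values are means of at least two experiments.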
# [7] = system: Human immunodeficiency virus 1; assay: Fold resistance, ratio of ID50 for HIV-1 recombinant NNTRI-resistant reverse transcriptase K103N mutant to ID50 for wild type HIV-1 recombinant reverse transcriptase; summary of the method: as §2
# [8] = system: Human immunodeficiency virus 1; assay: Antiviral activity against HIV-1 harboring NNTRI-resistant reverse transcriptase Y181C mutant infected in human MT4 cells assessed as inhibition of virus-induced cytopathic effect by MTT method; assay type: functional, organism-based; details: Human immunodeficiency virus 1, MT4; summary of the method: as §1
# [9] = system: Human immunodeficiency virus 1; assay: Fold resistance, ratio of ID50 for HIV-1 recombinant NNTRI-resistant reverse transcriptase Y181I mutant to ID50 for wild type HIV-1 recombinant reverse transcriptase
# Summary of the method: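 RNA-dependent DNA polymerase activity with 0.5 µg poly(rA)/oligo(dT)10:1 (0.3 µM 3'-OH ends), 10 µM [3H]-dTTP and 8% final DMSO. Incorporation was sampled at 2-min intervals. ID50 came from fitting to a fully non-competitive model. Means of at least three experiments.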
# [10] = system: Human immunodeficiency virus 1; assay: Antiviral activity against HIV-1 harboring NNTRI-resistant reverse transcriptase K103N mutant infected in human MT4 cells assessed as inhibition of virus-induced cytopathic effect by MTT method; assay type: functional, organism-based; details: Human immunodeficiency virus 1, MT4
# [11] = system: Human immunodeficiency virus 1; assay: Fold resistance, ratio of EC50 for HIV-1 harboring NNTRI-resistant reverse transcriptase Y181C mutant infected in human MT4 cells to EC50 for wild type HIV-1 NL4-3 infected in human MT4 cells; assay type: functional
# Summary of the method: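 MT-4 cells infected with HIV-1 mutant (K103N or Y181C) or wild-type NL4-3, with drug present. […] Fold resistance is the mutant EC50 divided by the wild-type NL4-3 EC50. EC50 values are means of at least two experiments.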
# [12] = system: Human immunodeficiency virus 1; assay: Fold resistance, ratio of EC50 for HIV-1 harboring NNTRI-resistant reverse transcriptase K103N mutant infected in human MT4 cells to EC50 for wild type HIV-1 NL4-3 infected in human MT4 cells; assay type: functional
# [13] = system: Human immunodeficiency virus type 1 reverse transcriptase (Human immunodeficiency virus 1), Q72547 [L100I]
# [14] = system: Human immunodeficiency virus type 1 reverse transcriptase (Human immunodeficiency virus 1), Q72547 [K103N]
# [15] = system: Human immunodeficiency virus type 1 reverse transcriptase (Human immunodeficiency virus 1), Q72547 [Y181I]
# [16] = molecular target: Human immunodeficiency virus type 1 reverse transcriptase (Human immunodeficiency virus 1) (UniProt Q72547)
# [17] = system: Human immunodeficiency virus 1; assay: Ratio of efavirenz EC50 to compound EC50 for wild type HIV-1 NL4-3 infected in human MT4 cells; assay type: functional
SMILES,CC50 [1] [nM],EC50 [2] [nM],EC50 [3] [nM],Ratio EC50 [4],Ratio [5],selectivity ratio [6],Ratio [7],EC50 [8] [nM],Ratio [9],EC50 [10] [nM],Ratio EC50 [11],Ratio EC50 [12],ID50 [13] [nM],ID50 [14] [nM],ID50 [15] [nM],ID50 [16] [nM],Ratio EC50 [17]
CCC(C)Sc1nc(C(C)c2c(F)cccc2Cl)cc(=O)[nH]1 (racemic),> 73000,7500,1,7500,25,> 73000,375,3600,2640,1000,3600,1000,,,,,
Cc1c(C(C)c2c(F)cccc2F)nc(SC2CCCC2)[nH]c1=O (racemic),> 3000,> 3000,,,60,> 3000,6,100,180,,100,230,300,30,900,5,
CCCSc1nc(C(C)c2c(F)cccc2Cl)c(C)c(=O)[nH]1 (racemic),> 1500,> 1500,0.05,,,> 30000,,260,,350,5200,7000,90,1500,,0.9,140
Cc1c(C(C)c2c(F)cccc2Cl)nc(SC2CCCC2)[nH]c1=O (racemic),> 15000,2900,0.03,96667,,> 500000,,230,,93,7667,3100,120,1300,,11,230
CC[C@@H](C)Sc1nc([C@H](C)c2c(F)cccc2Cl)cc(=O)[nH]1,> 31000,860,0.3,2859,18,> 103000,488,580,3750,200,1924,610,,,,,
CCCSc1nc(C(CC)c2c(F)cccc2Cl)c(C)c(=O)[nH]1 (racemic),> 3000,> 3000,26,,48,> 115,126,2800,700,2100,108,81,240,630,,5,
CCc1c(C(C)c2c(F)cccc2F)nc(SC2CCCC2)[nH]c1=O (racemic),> 3000,> 3000,160,,65,> 19,100,> 3000,900,> 3000,,,130,200,,2,
CCCCSc1nc(C(C)c2c(F)cccc2Cl)c(C)c(=O)[nH]1 (racemic),> 1500,> 1500,0.3,,52,> 5000,310,620,20000,660,2067,2200,156,930,,3,23
CCCSc1nc(C(CC)c2c(F)cccc2F)c(C)c(=O)[nH]1 (racemic),> 3000,> 3000,12,,37,> 250,70,> 3000,600,> 3000,,,220,420,,6,

# Source: ChEMBL document CHEMBL3286172, “Exploring the role of 2-chloro-6-fluoro substitution in 2-alkylthio-6-benzyl-5-alkylpyrimidin-4(3H)-ones: effects in HIV-1-infected cells and in HIV-1 reverse transcriptase enzymes” (J Med Chem, 2014)
